The source of these data is ChEMBL document CHEMBL5150070, “Tricyclic SpiroLactams Kill Mycobacteria In Vitro and In Vivo by Inhibiting Type II NADH Dehydrogenases” (J Med Chem, 2022).

Structures are written as SMILES. ≈ marks a conversion by molar mass, not a printed value. Bounds are passed on as bounds.

Broadly, the MIC is the lowest concentration found to suppress growth. By logD is commonly meant lipophilicity at a set pH, counting ionised and neutral species. Low values mean lower lipophilicity, high ones higher lipophilicity.

One data set deals with Mycobacterium avium. The data set is described as follows: Antibiotic activity against Mycobacterium avium TMC 724, ATCC-25291 assessed as reduction in bacterial cell growth by measuring resazurin reduction incubated for 6 days by fluorescence microplate based assay. It counts as functional. As to conditions: TMC 724, ATCC-25291, 144 h, time 6 day.
The test system of another data set is Mycobacterium marinum. Kind of data set: Antibiotic activity against Mycobacterium marinum M strain assessed as reduction in bacterial cell growth by measuring resazurin reduction incubated for 6 days by fluorescence microplate based assay. The format is functional. The conditions noted are these: 144 h, time 6 day. Background: Alamar Blue is a resazurin reagent that responds to reducing activity.

Data set [1] relates to Escherichia coli. The data set is described as follows: Antibiotic activity against Escherichia coli BW25113 assessed as reduction in bacterial cell growth by measuring resazurin reduction incubated for 6 days by fluorescence microplate based assay. It counts as functional. As to conditions: BW25113, 144 h, time 6 day. The gist of the method: (§1)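 E. coli BW25113, E. coli ΔtolC and S. aureus SH1000 were cultured and tested in cation-adjusted Mueller Hinton II broth. Viability was read by adding resazurin and measuring resorufin fluorescence at Ex 530 nm / Em 590 nm.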

Data set [2] is described as follows: Octanol/PBS partition coefficient, logD of compound at pH 7.4 measured after 2 hrs by shake flask method. As to conditions: octanol/water, pH 7.4, 2 h. It counts as physicochemical. The gist of the method: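 A 10 mM DMSO stock was diluted 50-fold into 1:1 octanol:PBS pH 7.4 and shaken gently for 2 h at room temperature. Each phase was diluted 50-fold in MeOH and quantified by LC-MS/MS. LogD = log of the octanol/PBS concentration ratio from mass signals. Run in triplicate.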

Another data set relates to Pseudomonas aeruginosa. Kind of data set: Antibiotic activity against Pseudomonas aeruginosa POA1 assessed as reduction in bacterial cell growth by measuring resazurin reduction incubated for 6 days by fluorescence microplate based assay. The format is functional. As to conditions: POA1, 144 h, time 6 day.
The next data set deals with Staphylococcus aureus. The data set is described as follows: Antibiotic activity against Staphylococcus aureus SH1000 assessed as reduction in bacterial cell growth by measuring resazurin reduction incubated for 6 days by fluorescence microplate based assay. The format is functional. The conditions noted are these: SH1000, 144 h, time 6 day. The gist of the method:
as §1

Data set [3] is described as follows: Metabolic stability in mouse liver microsomes. The format is ADME, Microsome. In general terms: Liver microsomes are vesicles of endoplasmic reticulum, rich in cytochrome P450 enzymes.
Data set [4] concerns Mycobacteroides abscessus. The data set is described as follows: Antibiotic activity against Mycobacterium abscessus CIP104536, Smooth variant assessed as reduction in bacterial cell growth by measuring resazurin reduction incubated for 6 days by fluorescence microplate based assay. The format is functional. The conditions noted are these: 144 h, time 6 day.
Data set [5] is described as follows: Toxicity in noninfected zebrafish larvae assessed as toxic effect. Set-up: species or system Danio rerio. As to conditions: in vivo.
Data set [6] deals with Mycobacterium tuberculosis. Kind of data set: Bactericidal activity against Non-replicating Mycobacterium tuberculosis ss18b-lux assessed as decrease in colony forming unit measured at 4.8 uM after 1 weeks. The format is functional. The gist of the method:
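Streptomycin-dependent 18b-lux starved of streptomycin for 14 days (OD600 reset to 0.2 on days 7 and 13) to become non-replicating. Diluted to OD600 0.15 on dispensed compound and held at 37°C. On day 7, active wells plated on 7H11-OADC with 50 µg/mL streptomycin and incubated up to 8 weeks for cfu.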

In data set [7] the test system is Escherichia coli. The data set is described as follows: Antibiotic activity against Escherichia coli deltatolC BW25113 deltatolC assessed as reduction in bacterial cell growth by measuring resazurin reduction incubated for 6 days by fluorescence microplate based assay. As to conditions: 144 h, time 6 day. The format is functional. The procedure, abridged: as §1

Regarding `CC(C)[C@H]1CO[C@]23CCN(Cc4ccc(C(F)(F)F)cc4)C[C@H]2CCC(=O)N13`, the MIC in the data set on Mycobacterium avium is 0.55 µM (≈ 0.218 µg/mL); with Mycobacterium marinum, 0.19 µM (≈ 0.0753 µg/mL); in the data set on Escherichia coli [1] it was more than 100 µM; in the data set with Pseudomonas aeruginosa, more than 100 µM; in the data set with Staphylococcus aureus, more than 100 µM; in data set [4] it was 5 µM (≈ 1.98 µg/mL). Moreover, the MIC in the data set with Escherichia coli [7] came out at 100 µM (≈ 39.6 µg/mL). Moreover, the logD in [2] was 3.4. The Drug metabolism entry in data set [3] is “Metabolite_Detected”. The Activity result in [5] was “Non-Toxic”; in data set [6] it was 1 log10CFU.
